Assay results reported in ChEMBL document CHEMBL1154492, “Synthesis and activity of fibrillogenesis peptide inhibitors related to the 17-21 beta-amyloid sequence” (Eur J Med Chem, 2009).
The source made the active and inactive calls. The rule behind the calls is not given here. Residues, ends and D or L forms follow the SMILES beside them.

Legend:
[1] = Chemical stability assessed as compound remaining after proteolytic cleavage after 20 hrs in presence of chymotrypsin; type: physicochemical; conditions: read-out: Stability
Summary of the method: (§1)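 Each peptide at 0.76 mg/mL was incubated in PBS with 0.1 mg/mL chymotrypsin. Intact-peptide peak area was compared with an equivalent sample incubated in PBS alone.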

[2] = Chemical stability assessed as compound remaining after proteolytic cleavage after 2 hrs in presence of chymotrypsin; type: physicochemical; conditions: read-out: Stability; summary of the method: as §1
[3] = Inhibition of amyloid beta (1 to 40) fibril formation by thioflavin T fluorescent dye assay
Summary of the method: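 Aβ1-40 fractions were dissolved in 30 mM Tris/HCl pH 7.4 at 20 °C, with or without a 10-fold molar excess of inhibitor. Aliquots taken at 0.5, 1.5, 6, 8, 15 and 24 h went into ThT in 50 mM Tris/HCl pH 8.0. Fluorescence was read at 485 nm (excitation 450 nm) at 20 °C. Percent inhibition is relative to the parent pentapeptide. Three experiments, each sample in triplicate.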

[4] = Inhibition of amyloid beta (1 to 40) aggregation assessed as inhibition of protofbril formation
Summary of the method: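 Lyophilised Aβ1-40 was incubated in 30 mM Tris/HCl pH 7.4 at 20 °C, with or without a 10-fold molar excess of inhibitor. Aliquots taken at 30 min and 24 h were frozen, lyophilised, gold sputter-coated and imaged by scanning electron microscopy for protofibrils.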

remaining at 20 h [1]	remaining at 2 h [2]	Activity [3]	Activity [4]	Compound
15%	35%	–	–	CC(=O)N[C@@H](CC(C)C)C(=O)N1CCC[C@H]1CC(=O)N[C@@H](Cc1ccccc1)C(=O)N[C@@H](Cc1ccccc1)C(=O)N[C@@H](CC(=O)O)C(N)=O (HELM PEPTIDE1{[ac].L.[O=C(C[C@@H]1CCCN1[*:1])[*:2]].F.F.D.[am]}$$$$V2.0)
–	12%	–	–	Ac-LPFFD-NH2
55%	70%	Active	Active	CC(C)C[C@H](NS(=O)(=O)CCN(C)C)C(=O)N1CCC[C@H]1C(=O)N[C@@H](Cc1ccccc1)C(=O)N[C@@H](Cc1ccccc1)C(=O)N[C@@H](CC(=O)O)C(N)=O (HELM PEPTIDE1{[CN(C)CCS(=O)(=O)[*:2]].L.P.F.F.D.[am]}$$$$V2.0)

Further lines, the compound ahead of its results:

Compound	remaining at 20 h [1]	remaining at 2 h [2]	Activity [3]	Activity [4]
CC(=O)N[C@@H](CC(C)C)C(=O)N1C[C@@H](c2ccccc2)[C@@H]1C(=O)N[C@@H](Cc1ccccc1)C(=O)N[C@@H](Cc1ccccc1)C(=O)N[C@@H](CC(=O)O)C(N)=O (HELM PEPTIDE1{[ac].L.[O=C([C@H]1[C@H](c2ccccc2)CN1[*:1])[*:2]].F.F.D.[am]}$$$$V2.0)	15%	35%	–	–
CC(=O)N[C@@H](CC(C)C)C(=O)N1CC[C@H]1C(=O)N[C@@H](Cc1ccccc1)C(=O)N[C@@H](Cc1ccccc1)C(=O)N[C@@H](CC(=O)O)C(N)=O (HELM PEPTIDE1{[ac].L.[O=C([C@@H]1CCN1[*:1])[*:2]].F.F.D.[am]}$$$$V2.0)	15%	35%	Active	–
Ac-LPFFDLPFFD-NH2	–	22%	Active	–
CC(=O)N[C@@H](CC(C)C)C(=O)N1CCC[C@H]1CS(=O)(=O)N[C@@H](Cc1ccccc1)C(=O)N[C@@H](Cc1ccccc1)C(=O)N[C@@H](CC(=O)O)C(N)=O	15%	35%	–	–
